Measured values taken from ChEMBL document CHEMBL1126092, “Design, synthesis, and biological evaluation of novel 4-substituted 1-methyl-1,2,3,6-tetrahydropyridine analogs of MPTP” (J Med Chem, 1992).

How the values were obtained:
Details in all cases: cattle
[1] = molecular target: T1, Amine oxidase [flavin-containing] B (Bos taurus, UniProt P56560); experiment: Selectivity ratio for Vmax and KM values against MAO-B enzyme from bovine liver mitochondria
T1 sequence (P56560 whole entry): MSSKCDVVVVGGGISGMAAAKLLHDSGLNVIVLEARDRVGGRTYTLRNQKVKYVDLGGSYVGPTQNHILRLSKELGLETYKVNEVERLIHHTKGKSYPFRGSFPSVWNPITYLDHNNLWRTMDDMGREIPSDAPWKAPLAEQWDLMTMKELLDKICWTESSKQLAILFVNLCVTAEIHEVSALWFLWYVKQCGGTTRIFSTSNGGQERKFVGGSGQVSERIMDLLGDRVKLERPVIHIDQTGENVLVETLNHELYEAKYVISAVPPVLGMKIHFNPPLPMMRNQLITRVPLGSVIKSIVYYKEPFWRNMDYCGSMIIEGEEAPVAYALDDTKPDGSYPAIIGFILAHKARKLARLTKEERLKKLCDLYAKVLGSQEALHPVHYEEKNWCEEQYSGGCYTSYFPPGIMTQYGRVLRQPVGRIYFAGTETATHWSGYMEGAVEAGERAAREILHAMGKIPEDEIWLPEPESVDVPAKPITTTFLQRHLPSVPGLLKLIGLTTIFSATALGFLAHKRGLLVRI
Method in brief: (§1)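 Bovine liver mitochondrial MAO-B, 0.05 unit/mL (unit = 1 μmol benzylamine→benzaldehyde per min; equivalent to 3.7 nmol protein), incubated at 37 °C in 0.1 M sodium phosphate pH 7.4. Reaction started by substrate addition, final 0.1–3.0 mM. Product formation monitored spectrophotometrically, initial rates taken 30–180 s after enzyme addition. Apparent Vmax and KM from double reciprocal plot.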

[2] = molecular target: T2, Monoamine oxidase B (MAO-B) (Bos taurus, UniProt P56560); experiment: (§2) Tested against Monoamine oxidase B enzyme from bovine liver mitochondria; method in brief: as §1
T2 sequence (P56560 whole entry): T1 sequence (P56560 whole entry)

[3] = molecular target: T1, Amine oxidase [flavin-containing] B; experiment: as §2; method in brief: as §1

SMILES | Ratio [1] | Km [2] | Vmax [3]
CN1CC=C(Sc2ccccc2)CC1 | 3425 |  | 
CN1CC=C(c2ccccc2)CC1 | 523 | 390 µM | 204 nM/min
CN1CC=C(Oc2ccccc2)CC1 | 688 |  | 
CN1CC=C(OC(=O)N(C)C)CC1 | 57 |  | 
CN1CC=C(Cc2ccccc2)CC1 | 2674 |  | 
CN1CC=C(OC(=O)N(C)c2ccccc2)CC1 | 67 |  | 
